Measured values as given in publication PMC8301548 (Clinical and Translational Science, 2021).
In brackets after ≈: the same amount, converted by molar mass. Where two headings read alike, the source gives them in different places.

Key:
[1] = type: in vivo; conditions: human, serum, po, 300 mg, 300 mg single oral dose of allopurinol; for Cmax / Vd/F / AUC(0-t): mean ± SE; for Tmax: median (range); for Vd/F: V/F (apparent volume of distribution)
[2] = Tolerability in the clinical study; type: in vivo, human; conditions: 19 healthy volunteers who completed the study; 300 mg oral allopurinol
In short: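 Healthy adults aged 18–50 were screened by medical-history questionnaire. Exclusions were HLA‑B*58:01 carriers, interacting medications, liver enzymes or creatinine >1.5× normal range, and abnormal platelet or white-cell counts. […] In one protocol they continued 300 mg once daily, with a final dose on day 6. In the other they received a single dose only.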

[3] = system: serum uric acid (SUA); conditions: cited from earlier work
[4] = system: BCRP; conditions: cited from earlier work
[5] = Population PK model of oxypurinol; type: in vivo, human; conditions: for Kfm (formation rate constant): final PK model
[6] = system: serum uric acid (SUA); type: in vivo, human

SMILES | Cmax ([1]; genotype (0) CC, n=9) | Cmax ([1]; genotype (1) CA, n=7) | Cmax ([1]; genotype (2) AA, n=3) | Tmax ([1]; genotype (0) CC) | Tmax ([1]; genotype (1) CA) | Tmax ([1]; genotype (2) AA) | Vd/F ([1]; genotype (0) CC) | Vd/F ([1]; genotype (1) CA) | Vd/F ([1]; genotype (2) AA) | BCRP substrate [4] | also measured
Oc1ncnc2[nH]ncc12 [Allopurinol, allopurinol] | 1370 ± 130 ng/mL | 1930 ± 617 ng/mL | 1550 ± 453 ng/mL | 1.5 h | 1 h | 2 h | 149 ± 17 L | 160 ± 22.3 L | 148 ± 40.9 L | substrates of BCRP | tolerability [2]: well‐tolerated; patients reaching an acceptable treatment end point [3]: 21%
O=c1[nH]c(=O)c2c[nH]nc2[nH]1 [Oxypurinol, oxypurinol] | 5930 ± 409 ng/mL | 6440 ± 592 ng/mL | 6380 ± 1350 ng/mL | 4 h | 4 h | 6 h | 49.9 ± 4.53 L | 61.9 ± 9.58 L | 56.6 ± 11.6 L | substrates of BCRP | AUC(0-t) ([1]; AUC0–24, genotype (0) CC): 93900 ± 8070 ng·h/mL; AUC(0-t) ([1]; AUC0–24, genotype (1) CA): 93400 ± 9990 ng·h/mL; AUC(0-t) ([1]; AUC0–24, genotype (2) AA): 105000 ± 20600 ng·h/mL; θgender(female), covariate effect on V/Fm ([5]; V/Fm=θV/Fm×(1+θgender), estimate (%RSE) [95% CI]): θgender(female) = −0.248 (35.7) [−0.395, −0.067]; Kfm (formation rate constant) ([5]; BSV in parentheses in the text): 0.771 h⁻¹; Kfm (formation rate constant) ([5]; estimate (%RSE) [95% CI]): 0.771 (17.8) [0.535, 1.06] 1/h; lower V/Fm in women compared with men ([5]; final PK/PD model, gender covariate): 24.8%; Vd/F ([5]; male, human, plasma, oral, 300 mg): 57 L; EC50 ([6]; Homo sapiens, read-out: C50 (concentration needed to achieve 50% effect)): 2.59 µg/mL (≈ 17 µM); Emax (maximum effect) ([6]; final PK/PD model, effect on SUA, RSE not given): 1
